Compounds with a hit are over-represented: about 2.6% of the library has one in this group of screens.
NadD inh = inhibitors of Staphylococcus aureus NadD; inhibition, % at 20 µM; purified NadD enzyme, colorimetric absorbance read-out; 0.78% of 360,000 active; in the data active = inhibition above about 26%
STEP block = blocks human striatal-enriched tyrosine phosphatase. P54829. inhibition, % at 20 µM. recombinant STEP, OMFP fluorogenic substrate, fluorescence. 0.25% of 360,000 active;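 active = inhibition at 20 µM, scaled per plate between control wells, above about 37%, limit read from the data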;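 note: 0% = DMSO with enzyme and substrate and 100% = substrate only without enzyme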
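Assay system: isolated STEP enzyme. Buffer or medium: pH 6.0 Bis-Tris with DTT and Tween 20. Also added: fluorogenic phosphatase substrate OMFP at 25 µM final. Dosing: 20 µM, 1% DMSO. Timing: 20 min reaction, room temperature, in the dark. Measured by: fluorescence intensity, excitation 480 nm, emission 540 nm. Evaluation: normalized % inhibition.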
LMPTP block = blocks human LMPTP phosphatase | P24666 | recombinant LMPTP-A, OMFP fluorogenic substrate, fluorescence intensity | inhibition, % at 20 µM | 0.22% of 360,000 active | AID 651560;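 active = compounds that cut the enzyme signal by at least half of the control window in the single-dose screen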;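 note: plate controls were DMSO wells with enzyme plus substrate for no effect and substrate without enzyme for full effect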
Target sequence (P24666 whole entry, looked up): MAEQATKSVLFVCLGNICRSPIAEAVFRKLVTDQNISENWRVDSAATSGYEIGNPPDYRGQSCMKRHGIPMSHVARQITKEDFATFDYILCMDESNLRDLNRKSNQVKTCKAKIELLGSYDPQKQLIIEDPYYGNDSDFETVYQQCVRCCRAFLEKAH
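test system = LMPTP-A | amount = 0.625 nM LMPTP-A final | reagent = fluorogenic phosphatase substrate OMFP at 400 µM final | incubation = 50 min at room temperature | benchmarks = no-enzyme low control, uninhibited high control | medium = Bis-Tris pH 6.0, DTT, detergent | signal = fluorescence intensity of OMFP turnover product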
Scp1 inh = Scp-1 (human) phosphatase inhibition; Q9GZU7; Recombinant Scp1, phosphopeptide, malachite green phosphate absorbance; inhibition, % at 20 µM; 0.88% of 340,000 active; AID 493091;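 active = inhibition above about 50% at 20 µM, limit read from the data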;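 note: plate controls were DMSO wells with enzyme for no effect and wells lacking enzyme for full effect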
Target sequence (Q9GZU7 76-261 limits assumed): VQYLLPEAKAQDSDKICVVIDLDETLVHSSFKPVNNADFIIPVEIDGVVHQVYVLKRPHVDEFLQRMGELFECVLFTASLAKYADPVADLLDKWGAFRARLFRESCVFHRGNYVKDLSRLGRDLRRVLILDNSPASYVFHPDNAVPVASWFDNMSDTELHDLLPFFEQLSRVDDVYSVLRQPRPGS
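Times: enzyme reaction 45 min at room temperature, colour 5 min, stabilisation 30 min. Material: SCP-1 catalytic fragment, aa 76-261. Medium: Acidic Tris acetate buffer with magnesium and detergent. Signal: colorimetric free-phosphate detection, absorbance 630 nm. Read-out basis: % inhibition of SCP-1 phosphate liberation. Reagent: Phosphorylated 17-residue peptide substrate.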
rCAG binder = r(CAG) repeat RNA binding; 1.3% of 370,000 active; TO-PRO-1 dye displacement fluorescence; inhibition, % at 3 µM;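 active = inhibition above the plate cutoff, the mean of all test compounds on that plate plus 3 SD, cut at about 35% in these data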;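 note: 0% = DMSO alone and 100% = 100 µM mitoxantrone as full dye displacement; higher means more dye released from RNA so lower well fluorescence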
NadD inh conf = confirmation of Staphylococcus aureus NadD inhibitors; shares compounds with NadD inh; purified S. aureus NadD, colorimetric enzyme assay; inhibition, % at 20 µM; 13% of 2,000 active; AID 624309; in the data active = inhibition mostly above about 42%, no sharp cut-off; inactive = mostly below about 42%
Numbers without * were called inactive; . = no result given.

SMILES	NadD inh	STEP block	LMPTP block	Scp1 inh	rCAG binder	NadD inh conf
COC(=O)[C@H](CC(C)C)N(CCCc1cn(Cc2ccccc2)nn1)S(=O)(=O)c1ccc(F)cc1Br	.	.	.	.	0.6	.
COC(=O)C1=C(C)N(Cc2cccc(C(F)(F)F)c2)C(=NCc2cc(OC)c(OC)c(OC)c2)NC1c1ccc(F)cc1 (centres undefined)	.	.	.	.	6.4	.
O=c1cc(-c2ccc(O)cc2)oc2cc(O)cc(O)c12	-4.6	-2.1	1.5	-9.0	3.5	.
O=C(NCCc1c[nH]c2ccccc12)C1CCC(Cn2c(=S)[nH]c3ccccc3c2=O)CC1 (centres undefined)	32.6*	-1.9	4.6	-8.0	20.3	25.1
Cc1ccc(C(=O)C2CCN(CC(=O)N(C)C3CCCCC3)CC2)cc1	.	.	.	.	-4.0	.
C=CCCC(=O)N1CCC(C(=O)NC2CCCc3ccccc32)CC1 (centres undefined)	.	.	.	.	3.2	.
COc1ccccc1N1CCN(c2ccc3c(c2)S(=O)(=O)c2cccc(C(=O)NCc4cccc(F)c4)c2C3=O)CC1	30.9*	6.2	3.4	.	8.1	18.4
O=C(NCc1ccccc1)c1cccc2c1C(=O)c1ccc(/C=C/c3ccccc3)cc1S2(=O)=O	33.7*	3.1	1.5	-8.2	8.3	-5.7
Brc1cccc(Cn2ccc3ccc(-c4ccc5ccn(Cc6cccc(Br)c6)c5c4)cc32)c1	.	.	.	.	10.8	.
N#CCC(=O)N/N=C/c1cc(Br)ccc1OCc1cccc2ccccc12	25.9*	2.7	4.4	-10.1	13.9	28.8
O=C(NC(Cc1c[nH]c2ccccc12)C(=O)N/N=C/c1ccc(Cl)cc1)c1cccs1 (centres undefined)	31.2*	-5.1	5.3	-11.1	18.1	34.6
Cc1cc(-c2csc(NC(=O)c3ccc(C#N)cc3)n2)c(C)n1Cc1ccccc1	34.5*	1.9	1.0	3.0	13.5	26.5
CC1(C(=O)NS(=O)(=O)c2ccccc2)CCN1C(=O)Cc1cc(F)ccc1F (centres undefined)	-3.6	3.1	-4.2	.	2.1	.
CC(C)C[C@@H](CNCC(=O)[C@H](Cc1c[nH]c2ccccc12)NC(=O)c1[nH]cnc1C(=O)N[C@H](CN)CC(C)C)NC(=O)c1nc[nH]c1C(=O)N[C@@H](CC(=O)O)C(=O)O	31.2*	1.7	-1.8	12.6	27.7	45.4
N#Cc1ccc(Oc2ccc(-c3nc4ccccc4nc3-c3ccccc3)cc2)cc1C#N	-2.4	2.3	2.4	-20.5	3.1	.
Cn1c(=O)c(C(=O)CN2CCc3ccccc32)c(N)n(Cc2ccccc2)c1=O	62.5*	3.1	0.9	-6.3	8.4	15.4
Cc1ccc(/C=C2\C(=N)N3N=C(CC(=O)N4CCCCC4)SC3=NC2=O)cc1	3.8	0.9	-0.8	-1.4	16.8	.
Cc1ccc(-n2nc3c(c2NC(=O)c2ccc(Br)o2)CSC3)c(C)c1	85.2*	5.4	-0.4	-8.4	25.4	62.3*
CC(CCN1CCC(C(O)(c2ccccc2)c2ccccc2)CC1)Oc1ccc(C#N)cc1F (centres undefined)	.	.	.	.	4.0	.
O=C(c1cccs1)n1ccc2ccc(-c3ccc4ccn(Cc5ccccc5)c4c3)cc21	.	.	.	.	20.0	.
CC(C)C[C@H]1COc2cc(F)ccc2S(=O)(=O)N1C	.	.	.	.	1.6	.
O=C(COc1ccc(/C=N/NC(=O)c2ccccc2O)cc1)Nc1ccc([N+](=O)[O-])cc1	39.5*	6.4	36.5	-4.9	7.5	-1.8
C=CCn1c(C)cc(-c2csc(NC(=O)C3CCN(c4ncnc5sc(C)c(C)c45)CC3)n2)c1C	31.6*	0.6	0.9	5.8	13.8	27.4
COC(=O)[C@@]12CCCCC=C1N(CCc1ccc(Cl)cc1)C(=O)[C@H]2CC(=O)NCCC(C)C	.	.	.	.	2.8	.
O=C1CC(=C2c3ccccc3-c3ccccc32)C(=O)N1CCN1CCN(c2ccccc2)CC1	38.2*	4.1	1.4	5.7	14.1	27.2
SMILES	NadD inh	STEP block	LMPTP block	Scp1 inh	rCAG binder	NadD inh conf
Cc1cccc(-n2nc3c(c2NC(=O)c2ccco2)CSC3)c1C	43.7*	2.2	3.8	49.7	25.4	72.6*
C=CCn1c(COc2cccc(C)c2)nnc1SCC(=O)NC(=O)NCc1ccco1	12.1	2.8	5.3	45.6	-1.6	.
O=C(Nc1ccc(Oc2ccccc2)cc1)C1CCN(c2nnc(-n3cccc3)s2)CC1	.	.	.	.	13.2	.
CCOC(=O)N[C@H](C(=O)N1CCC[C@H]1C(=O)NCCc1ccccc1Cl)c1ccccc1	.	.	.	.	-1.0	.
Nc1ccc(O)c(-c2nc3ccccc3s2)c1	63.4*	5.0	12.0	-7.4	18.0	22.9
Cc1cc(N2CCN(c3nc(-c4ccc([N+](=O)[O-])cc4)cs3)CC2)c2ccccc2n1	28.3*	4.3	95.4*	4.1	3.6	-12.7
Cc1ccccc1CN1CCCCC(NC(=O)c2cccc(C(F)(F)F)c2)C1=O (centres undefined)	.	.	.	.	-2.7	.
COC(=O)c1c(NC(=O)c2ccc(C)c(S(=O)(=O)Nc3ccccc3C)c2)sc2c1CCCC2	21.8*	1.1	3.0	-4.4	0.8	-7.2
Cc1ccccc1-n1nc2c(c1NC(=O)c1c(-c3ccccc3Cl)noc1C)CSC2	63.2*	-10.7	2.1	-9.8	17.1	34.4
COc1ccc(/C=N/NC(=O)Cc2csc(Nc3cccc(C(F)(F)F)c3)n2)c(OC)c1	33.0*	0.6	3.5	9.8	12.6	45.4
Nc1cc(N)cc(Cc2ccccc2)c1	32.8*	-2.8	0.1	.	13.8	45.7
CCOC(=O)N1CCN(C(=O)C[C@H]2C(=O)N(CCCOC)C3=CCCCC[C@]32C(=O)OC)CC1	.	.	.	.	3.5	.
COc1ccc(NC(=S)N(CCN2CCOCC2)C2CCN(C(C)=O)CC2)cc1Cl	2.1	16.5	-1.8	5.5	-2.9	.
COC(=O)CCC(=O)Nc1nc(-c2ccccc2)cs1	1.4	-3.6	-1.1	3.5	3.1	.
COc1cc(/C=C/C(=O)CC(=O)/C=C/c2ccc(O)c(OC)c2)ccc1O	56.5*	-22.8	4.7	-3.5	26.6	51.8*
O=C(c1ccc2nc(-c3ccco3)c(-c3ccco3)nc2c1)N1CCN(c2ccccc2)CC1	29.2	4.0	8.8	12.1	23.3	.
O=C(NCc1cccc(OC(F)(F)F)c1)c1cccc2c1C(=O)c1ccc(-c3ccc(F)cc3OCc3ccccc3)cc1S2(=O)=O	48.2*	2.2	3.0	-14.6	10.3	33.3
CCOc1ccc2c(c1)[N+](C)(C)C(C)(C)C=C2C	5.0	-1.0	0.0	48.3	-4.6	.
Cc1nc(N2CCN(c3ccccn3)CC2)c2c(C)c(C(=O)Nc3ccc(Br)cc3C)sc2n1	30.1*	3.2	2.9	10.3	2.9	5.4
